These results are taken from ChEMBL document CHEMBL4622996, “Discovery of Vixotrigine: A Novel Use-Dependent Sodium Channel Blocker for the Treatment of Trigeminal Neuralgia” (ACS Med Chem Lett, 2020).

A short description of data set [1]: Ratio of drug level in brain to blood in rat. Particulars: read-out: Kbb. The class given is ADME, tissue-based.
The test system of data set [2] is Rattus norvegicus. The data set is described as follows: Antinociceptive activity in rat model of chronic constriction injury-induced neuropathic pain assessed as inhibition of mechanical allodynia at 0.5 to 5 mg/kg, po BID administered 22 days post surgery and measured after 6 to 8 days. It is filed as functional, organism-based. The gist of the method: (§1)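 Chronic constriction injury neuropathic pain model in rat; oral dosing at 0.5 or 5 mg/kg BID starting day 22; mechanical allodynia read after 6 and 8 days of dosing; gabapentin 30 mg/kg po BID as positive control. Free plasma levels sampled on day 8, 0.5 h postdose.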

The test system of data set [3] is Rattus norvegicus. The experiment in a line: Antiinflammatory activity in complete Freund's adjuvant-induced knee joint rat model of subchronic inflammation assessed as inhibition of CFA-induced hypersensitivity to pain at 1 mg/kg, BID. The class given is functional, organism-based. The gist of the method: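 CFA-induced knee joint model of subchronic inflammation; oral 1 mg/kg BID over a 5-day dosing period; reversal of hypersensitivity compared against celecoxib.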

The nature of data set [4]: Volume of distribution in steady state in monkey at 0.5 mg/kg, iv. The class given is ADME, organism-based, Macaca mulatta. The conditions noted are these: rhesus monkey, in vivo, read-out: Vdss.
Data set [5] in a line: Volume of distribution in steady state in dog at 0.5 mg/kg, iv. The class given is ADME, organism-based, Canis lupus familiaris. The conditions noted are these: in vivo, read-out: Vdss.
Data set [6] in a line: Aqueous solubility of compound in HCl salt : water. The class given is physicochemical.
A short description of data set [7]: Half life in rat at 0.5 mg/kg, iv. The class given is ADME, organism-based. Particulars: in vivo.
Data set [8] is described as follows: Total blood clearance in rat blood at 0.5 mg/kg, iv. The class given is ADME, organism-based.
A short description of data set [9]: Free plasma concentration in rat model of chronic constriction injury-induced neuropathic pain at 0.5 mg/kg, po BID administered 22 days post surgery and measured on day 8 at 0.5 hrs post-dose. The class given is ADME, organism-based. Particulars: in vivo. The gist of the method: as §1
Data set [10] can be described thus: Half life in dog at 0.5 mg/kg, iv. The class given is ADME, organism-based, Canis lupus familiaris. Particulars: in vivo.
Data set [11] is described as follows: Oral bioavailability in dog at 3 mg/kg. It is filed as ADME, organism-based, Canis lupus familiaris. The conditions noted are these: in vivo.
The nature of data set [12]: Toxicity in rat assessed as sedation by measuring spontaneous locomotor activity at 60 mg/kg, po. It is filed as organism-based. Particulars: in vivo. Summed up:
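Male rats, spontaneous locomotor activity test; oral doses 60, 100 or 300 mg/kg given 30 min before the session; plasma sampled 60 min postdose at 60 mg/kg.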

The nature of data set [13]: Free plasma concentration in rat model of chronic constriction injury-induced neuropathic pain at 5 mg/kg, po BID administered 22 days post surgery and measured on day 8 at 0.5 hrs post-dose. The class given is ADME, organism-based. Particulars: in vivo. Summed up:
as §1

A further data set concerns the target T1, Cytochrome P450 2C8 (Homo sapiens, UniProt P10632).
T1 sequence (P10632 whole entry): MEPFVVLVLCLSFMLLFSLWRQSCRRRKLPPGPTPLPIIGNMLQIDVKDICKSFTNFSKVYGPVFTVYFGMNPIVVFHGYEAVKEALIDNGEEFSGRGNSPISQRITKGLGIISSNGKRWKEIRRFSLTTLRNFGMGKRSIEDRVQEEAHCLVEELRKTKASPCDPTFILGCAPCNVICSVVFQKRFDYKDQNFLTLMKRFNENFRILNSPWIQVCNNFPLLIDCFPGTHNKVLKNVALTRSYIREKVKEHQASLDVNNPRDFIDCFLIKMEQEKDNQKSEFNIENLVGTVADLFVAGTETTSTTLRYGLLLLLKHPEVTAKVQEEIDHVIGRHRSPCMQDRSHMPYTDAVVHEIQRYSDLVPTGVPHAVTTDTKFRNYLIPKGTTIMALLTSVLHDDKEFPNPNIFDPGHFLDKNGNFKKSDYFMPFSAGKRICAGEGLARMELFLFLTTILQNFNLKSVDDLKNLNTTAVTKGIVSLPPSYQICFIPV
The experiment in a line: Inhibition of CYP2C8 (unknown origin). The class given is ADME.

The nature of data set [14]: Free plasma concentration in complete Freund's adjuvant-induced rat model at 1 mg/kg, po measured after 1 hr. It is filed as ADME, organism-based. Particulars: in vivo.
In the next data set the target is T2, Cytochrome P450 2B6 (Homo sapiens, UniProt P20813).
T2 sequence (P20813 whole entry): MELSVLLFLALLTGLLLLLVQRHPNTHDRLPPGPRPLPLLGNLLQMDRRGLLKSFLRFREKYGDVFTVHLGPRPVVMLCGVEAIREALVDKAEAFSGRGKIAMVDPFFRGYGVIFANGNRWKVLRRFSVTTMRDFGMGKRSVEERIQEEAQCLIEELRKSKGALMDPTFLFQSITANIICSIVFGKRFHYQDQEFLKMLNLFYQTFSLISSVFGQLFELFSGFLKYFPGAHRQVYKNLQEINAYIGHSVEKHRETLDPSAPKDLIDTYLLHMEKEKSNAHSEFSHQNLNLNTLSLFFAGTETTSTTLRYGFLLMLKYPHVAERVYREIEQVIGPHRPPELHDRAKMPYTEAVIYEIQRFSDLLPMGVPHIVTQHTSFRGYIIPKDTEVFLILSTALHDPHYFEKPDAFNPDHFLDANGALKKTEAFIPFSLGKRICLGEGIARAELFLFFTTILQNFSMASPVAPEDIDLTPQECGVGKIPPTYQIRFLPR
The experiment in a line: Inhibition of CYP2B6 (unknown origin). The class given is ADME.

Data set [15] can be described thus: Oral bioavailability in rat at 3 mg/kg. The class given is ADME, organism-based. The conditions noted are these: in vivo.
A short description of data set [16]: Cmax in monkey at 3 mg/kg, po. It is filed as ADME, organism-based, Macaca mulatta. Also noted: dose 3 mg/kg, route oral. The conditions noted are these: rhesus monkey, in vivo.
The target in the next data set is Cytochrome P450 2D6 (Homo sapiens, UniProt P10635). The data set is described as follows: Inhibition of CYP2D6 (unknown origin). It is filed as ADME.
Cytochrome P450 2D6, sequence (P10635 whole entry): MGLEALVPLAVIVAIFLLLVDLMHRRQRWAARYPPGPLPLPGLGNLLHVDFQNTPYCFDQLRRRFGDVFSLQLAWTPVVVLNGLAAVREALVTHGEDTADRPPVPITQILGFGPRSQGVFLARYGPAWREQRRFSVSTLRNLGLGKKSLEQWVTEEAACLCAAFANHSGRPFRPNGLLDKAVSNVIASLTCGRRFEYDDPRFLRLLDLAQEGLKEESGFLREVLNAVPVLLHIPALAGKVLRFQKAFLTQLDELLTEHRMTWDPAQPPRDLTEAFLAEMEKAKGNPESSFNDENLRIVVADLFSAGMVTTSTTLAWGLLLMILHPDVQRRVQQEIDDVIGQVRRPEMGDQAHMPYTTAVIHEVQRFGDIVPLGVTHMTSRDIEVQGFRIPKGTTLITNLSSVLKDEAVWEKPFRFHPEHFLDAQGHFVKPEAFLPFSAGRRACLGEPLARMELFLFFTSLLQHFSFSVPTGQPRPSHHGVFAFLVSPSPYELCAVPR
Data set [17] has as its target T3, Broad substrate specificity ATP-binding cassette transporter ABCG2 (Homo sapiens, UniProt Q9UNQ0).
T3 sequence (Q9UNQ0 whole entry): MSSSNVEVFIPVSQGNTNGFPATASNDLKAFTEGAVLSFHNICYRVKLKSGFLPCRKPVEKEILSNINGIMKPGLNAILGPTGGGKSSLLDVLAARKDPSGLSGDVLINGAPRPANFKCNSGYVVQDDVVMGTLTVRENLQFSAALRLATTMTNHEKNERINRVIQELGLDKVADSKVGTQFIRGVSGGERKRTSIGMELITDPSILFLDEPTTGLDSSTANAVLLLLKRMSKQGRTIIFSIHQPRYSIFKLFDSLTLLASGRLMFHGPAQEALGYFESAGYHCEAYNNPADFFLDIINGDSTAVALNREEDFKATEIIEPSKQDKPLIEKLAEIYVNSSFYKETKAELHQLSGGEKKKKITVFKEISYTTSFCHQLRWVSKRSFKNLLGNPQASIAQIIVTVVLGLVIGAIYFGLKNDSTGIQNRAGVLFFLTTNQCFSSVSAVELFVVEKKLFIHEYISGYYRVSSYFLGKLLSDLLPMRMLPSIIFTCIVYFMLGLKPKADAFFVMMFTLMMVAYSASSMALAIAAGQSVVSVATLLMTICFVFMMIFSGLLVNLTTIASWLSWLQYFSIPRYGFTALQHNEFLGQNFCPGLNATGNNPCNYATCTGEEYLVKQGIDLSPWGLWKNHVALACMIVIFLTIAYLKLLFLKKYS
The experiment in a line: Inhibition of BCRP (unknown origin).

Data set [18] concerns Rattus norvegicus. The data set is described as follows: Antiinflammatory activity in complete Freund's adjuvant-induced rat model assessed as inhibition of CFA-induced hypersensitivity to pain administered orally at a single dose. The class given is functional. Particulars: po.

Activity calls are given as the source filed them.

Broadly, the solubility is how much of the substance goes into solution per volume. The term half-life denotes the time needed for the level to fall by half in the phase considered. For orientation: clearance means a measure of how efficiently the substance is removed, as volume per time. The term bioavailability denotes dose-corrected exposure relative to a reference, in per cent. Usually IC50 stands for the concentration at which inhibition is half-maximal. By Cmax is commonly meant the peak of the concentration-time curve. For orientation: ED50 means the midpoint of the dose-response relation. Regarding `Cl.NC(=O)[C@@H]1CC[C@H](c2ccc(OCc3ccccc3F)cc2)N1` [RAXATRIGINE HYDROCHLORIDE], the Kp in [1] turned out to be 6.8. Moreover, the result with Rattus norvegicus [2] and with Rattus norvegicus [3] was Active. Moreover, the Vd in data set [4] and in data set [5] was 2 L/kg in each case. Moreover, the solubility in data set [6] was found to be 16.3 mg/mL. The half-life in data set [7] is 0.8 h; in data set [10], 2.2 h. Further, the clearance in [8] was 39 mL/min/kg. For the same compound, the “Cp(f)” value was found to be 1.9 ng/mL in data set [9], 23.4 ng/mL in [13] and 7.8 ng/mL in data set [14]. For the same compound, the bioavailability in data set [11] was found to be 57%; in data set [15], 43%. Further, in data set [12], the Activity result is listed as “Non-Toxic”. Also, the IC50 on Cytochrome P450 2C8 was over 100 µM; against Cytochrome P450 2B6, 31 µM; against Cytochrome P450 2D6, over 100 µM. The highest concentration (Cmax) in [16] came out at 730 ng/mL. Besides, in [17], the “inhibition (INH)” value is reported as “Not Active”. Moreover, the 50% effective dose (ED50) in the data set with Rattus norvegicus [18] was found to be 0.91 mg/kg.
